# Compound activity (PubChem BioAssay)
# Many of the other results were omitted from the sample, so hits are more common in it than they were.
# T cruzi growth-1: inhibitors of T. cruzi proliferation; inhibition, % at 8.34 µM; 77,000 tested, 5.9% active; AID 624255; T. cruzi beta-gal in NIH3T3, GalScreen luminescence, 90 h;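 active = mean inhibition above about 93%, with at least 55% of replicates each passing it, limit read from the data, passing the limit was not always enough; inconclusive = only one of those two conditions holds; inactive = neither condition holds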
# IDH1 R132H inh: blocks human IDH1 R132H reductase activity; O75874; diaphorase/resazurin fluorescence, 60 min; inhibition, % at 10 µM; 70,000 tested, 0.18% active; AID 624101; in the data active = inhibition above about 34%; inconclusive = no clear call, values can overlap the other calls; inactive = below about 11%;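 note: 0% = DMSO and 100% = no enzyme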
# Target sequence (O75874 whole entry R132H): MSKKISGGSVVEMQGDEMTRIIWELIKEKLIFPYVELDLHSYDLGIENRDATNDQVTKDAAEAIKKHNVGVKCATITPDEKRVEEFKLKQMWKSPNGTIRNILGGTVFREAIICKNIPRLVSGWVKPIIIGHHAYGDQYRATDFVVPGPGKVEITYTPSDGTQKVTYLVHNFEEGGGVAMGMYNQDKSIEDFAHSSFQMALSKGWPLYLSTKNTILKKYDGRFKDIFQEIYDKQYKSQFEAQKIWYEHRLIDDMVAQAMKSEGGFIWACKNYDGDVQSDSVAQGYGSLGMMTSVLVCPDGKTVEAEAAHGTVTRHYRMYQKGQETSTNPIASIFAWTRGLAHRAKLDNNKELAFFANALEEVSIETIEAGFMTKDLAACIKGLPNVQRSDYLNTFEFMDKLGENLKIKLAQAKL
# GASC1 inh: KDM4C (human) demethylase inhibition; inhibition, % at 12.5 µM; GST-KDM4C 2-372, H3K9me3 peptide, LANCE TR-FRET; Q9H3R0; AID 720574; 96,000 tested, 0.15% active;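 active = mean replicate inhibition above about 25%, with at least 55% of replicates also reaching it, limit read from the data, passing the limit was not always enough; inconclusive = only one of those two conditions met; inactive = neither condition met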
#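 reagent = H3K9me3 peptide substrate, Fe(II), 2-oxoglutarate | system = GST-tagged GASC-1 (JMJD2C) catalytic fragment, aa 2-372 | amount = enzyme final amount 10 nM | read-out = Fall in 671/618 emission ratio as inhibition | medium = HEPES buffer, pH 7.5, plus ascorbate | schedule = 30 min reaction, 60 min detection, RT | measured by = LANCE TR-FRET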
# T cruzi growth-2: inhibitors of T. cruzi proliferation; shares compounds with T cruzi growth-1; T. cruzi beta-gal in NIH3T3, GalScreen luminescence, 90 h; inhibition, % at 8.35 µM; 5,600 tested, 72% active; AID 651739;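 active = mean replicate inhibition above about 95% and at least 55% of replicates individually reaching it, limit read from the data; inconclusive = only one of the two criteria is met; inactive = neither criterion is met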
# T cruzi growth-3: Trypanosoma cruzi proliferation inhibition; shares compounds with T cruzi growth-1; T. cruzi beta-gal in NIH3T3, GalScreen luminescence, 90 h; inhibition, % at 2.09 µM; 5,600 tested, 21% active;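 active = mean inhibition above about 95%, with at least 55% of replicates also reaching it, limit read from the data; inconclusive = meets just one of the two conditions; inactive = meets neither condition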;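 note: plate controls were neutral control median for no effect and positive control median for full effect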
# 3T3 cytotox: kills mouse NIH/3T3 fibroblasts; NIH/3T3 viability, CellTiter-Glo ATP luminescence, 90 h; cytotoxicity (signal decrease), % at 8.35 µM; 5,600 tested, 14% active; AID 651742; shares compounds with T cruzi growth-1;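 active = mean signal decrease across replicates above about 35% based on untreated-well scatter, with enough replicates individually passing, limit read from the data; inconclusive = no rule stated though some were filed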;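 note: 0% = median of neutral control wells and 100% = median of positive control wells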
# NIH3T3 tox 2: NIH/3T3 (mouse) viability loss | 5,600 tested, 56% active | inhibition, % at 24.9 µM | shares compounds with T cruzi growth-1 | NIH/3T3 viability, CellTiter-Glo ATP luminescence, 90 h;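 active = mean loss of cell viability signal at or above a set limit, and enough replicates individually reaching it; inconclusive = meets only the mean limit or only the replicate share; inactive = meets neither condition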;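 note: 0% = median of neutral control wells and 100% = median of positive control wells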
# Active calls of the source: *; u = inconclusive; x = no result given; + = active, no number.
SMILES,T cruzi growth-1,IDH1 R132H inh,GASC1 inh,T cruzi growth-2,T cruzi growth-3,3T3 cytotox,NIH3T3 tox 2
COc1ccc(C#Cc2ccc3c(c2)O[C@H](CN(C)S(=O)(=O)c2ccccc2F)[C@@H](C)CN([C@H](C)CO)S3(=O)=O)cc1,x,0,-5,x,x,x,x
O=C(c1ccccc1)c1ccc(OCC(O)Cn2cnc3ccccc32)cc1 (centres undefined),x,5,x,x,x,x,x
CN1C(=O)c2cc(NC(=O)c3cnccn3)ccc2OC[C@@H]2O[C@H](CC(=O)N[C@H]3CCN(Cc4ccccc4)C3)CC[C@@H]21,109*,x,0,95*,u,-13,2
O=C(NC1CCN(Cc2ccccc2)CC1)c1ccc(NS(=O)(=O)c2cccs2)cc1,x,0,x,x,x,x,x
O=S(=O)(N[C@@H]1CCN(Cc2ccc(OCCO)cc2)C1)c1cccc2cccnc12,x,11,x,x,x,x,x
O=S(=O)(Cc1ccccc1)N1CCCCN2[C@@H](CO)[C@@H](c3ccc(-c4ccccc4)cc3)[C@@H]2C1,99*,x,0,103*,76,30,107*
COc1ccccc1NC(=O)CSc1nnc(-c2ccc(Br)cc2)n1C,x,0,x,x,x,x,x
Cc1noc(C)c1NC(=O)N1C[C@@H](O)COC[C@H]2O[C@@H](CC(=O)NCC3CC3)CC[C@@H]21,u,x,2,-14,11,-19,-16
Cc1ccc(S(=O)(=O)N(C)C[C@H]2Oc3ccc(NS(=O)(=O)c4ccc(Cl)cc4)cc3C(=O)N([C@H](C)CO)C[C@H]2C)cc1,100*,7,0,96*,13,28,36*
COc1cccc(C#Cc2ccc3c(c2)[C@H]2[C@H](CCN2C(=O)c2ccccc2F)[C@H](CO)N3)c1,60,x,0,x,x,x,x
CC(C)CC#Cc1ccc([C@H]2[C@@H](CO)N3CCCCN(S(=O)(=O)Cc4ccccc4)C[C@H]23)cc1,103*,x,-2,98*,108*,28,108*
COc1cccc(N(CC(=O)Nc2cccc(Cl)c2C)S(C)(=O)=O)c1,x,0,x,x,x,x,x
COc1ccc(S(=O)(=O)Nc2ccc3c(c2)C(=O)N([C@H](C)CO)C[C@H](C)[C@@H](CN(C)S(=O)(=O)c2ccc(OC)cc2)OCCCC[C@H](C)O3)cc1,u,x,1,111*,51,6,13
Cc1ccc(N(CC(=O)Nc2ccc(F)c(Cl)c2)S(C)(=O)=O)cc1,x,0,x,x,x,x,x
COc1ccc(OC)c(NC(=O)COc2ccc3c4c(c(=O)oc3c2)CCCC4)c1,x,0,x,x,x,x,x
COc1ccc(S(=O)(=O)Nc2ccc3c(c2)C(=O)N([C@@H](C)CO)C[C@H](C)[C@H](CN(C)S(=O)(=O)c2ccc(OC)cc2)OCCCC[C@@H](C)O3)cc1,93*,x,0,106*,80,16,23
C[C@@H]1CN([C@@H](C)CO)C(=O)c2cccc(NC(=O)Nc3ccc(C(F)(F)F)cc3)c2O[C@H]1CN(C)S(=O)(=O)c1cccs1,99*,3,-1,101*,71,33,39*
Cc1cc(C(=O)O)ccc1NC(=O)C1CC=CCC1C(=O)O (centres undefined),x,0,x,x,x,x,x
CC=Cc1ccc2n(c1=O)C[C@@H]1[C@@H](CO)[C@H](C(=O)NCCC)[C@H]2N1CC1CCOCC1 (mixture of isomers),19,x,1,x,x,x,x
CS(=O)(=O)N(CC(=O)NC1CC2CCC1C2)c1ccc(Cl)c(C(F)(F)F)c1 (centres undefined),x,0,x,x,x,x,x
N#C[C@H]1[C@H](c2ccc(C3=CCCCC3)cc2)[C@@H](CO)N1S(=O)(=O)c1ccccc1,86,x,0,x,x,x,x
C[C@@H]1CN([C@@H](C)CO)S(=O)(=O)c2ccc(C#Cc3ccccc3F)cc2O[C@@H]1CN(C)C(=O)Cc1ccccc1,120*,0,-4,102*,99*,32,78*
COc1ccc(C#Cc2cnc3c(c2)C(=O)N([C@H](C)CO)C[C@H](C)[C@H](CN(C)C(=O)Nc2cccc(OC)c2)O3)cc1,42,x,-6,x,x,x,x
CCc1ccccc1NC(=O)CSc1nnc(-c2cccc(C)c2)n1C,x,0,x,x,x,x,x
Cc1ccc(S(=O)(=O)N(C)C[C@@H]2OCCCC[C@H](C)Oc3ccc(NS(=O)(=O)c4ccc(F)cc4)cc3C(=O)N([C@@H](C)CO)C[C@@H]2C)cc1,113,-3,-2,x,x,x,x
SMILES,T cruzi growth-1,IDH1 R132H inh,GASC1 inh,T cruzi growth-2,T cruzi growth-3,3T3 cytotox,NIH3T3 tox 2
CCOC(=O)c1c(NC(=O)c2cc(S(=O)(=O)N3CCOCC3)ccc2OC)sc2c1CCC2,x,0,x,x,x,x,x
Cc1ccc(C(=O)NC(=O)CSc2n[nH]c(N)n2)cc1,x,0,x,x,x,x,x
C[C@@H]1CN([C@H](C)CO)C(=O)CCCn2cc(nn2)CO[C@@H]1CN(C)C(=O)c1ccc(N2CCN(C)CC2)cc1,120*,2,3,-38,-60,-12,-15
CN1c2ccc(Br)cc2[C@@H]2[C@@H](CCN2S(=O)(=O)c2ccccc2)[C@@H]1CO,54,x,0,x,x,x,x
C=C1C(=O)O[C@H]2C1[C@H](OC(=O)/C(=C/CO)COC(=O)/C(C)=C/CO)CC(=C)[C@@H]1CC(=O)[C@@H](C)[C@@H]12 (some centres undefined),x,3,x,x,x,x,x
CCc1ccccc1NC(=O)CSc1nc2ccccc2c(=O)n1-c1ccccc1Cl,x,0,x,x,x,x,x
COc1ccc(NC(=O)CN(c2ccccc2Br)S(C)(=O)=O)cc1OC,x,0,x,x,x,x,x
C[C@H]1CCCCO[C@H](CN(C)C(=O)Nc2ccc(C(F)(F)F)cc2)[C@@H](C)CN([C@@H](C)CO)C(=O)c2cc(NC(=O)NC3CCCCC3)ccc2O1,109*,1,0,97*,107*,-1,26
Cc1ccc(NC(=O)COc2ccc3cc(-c4ccc(Cl)cc4)c(=O)oc3c2)cc1,x,1,x,x,x,x,x
N#Cc1ccccc1CSc1nnc(CN2CCOCC2)n1-c1ccccc1,x,0,x,x,x,x,x
Cc1cc(NC(=O)C(C)n2cc([N+](=O)[O-])cn2)ccc1Br (centres undefined),x,0,x,x,x,x,x
Cn1c(SCC(=O)c2ccc(Br)cc2)nnc1-c1cc2ccccc2o1,x,0,x,x,x,x,x
CCc1csc(N2[C@@H](C#N)[C@H](c3ccc(-c4cccc(F)c4)cc3)[C@@H]2CO)n1,105*,x,-4,103*,46,31,27
CO[C@@H]1CN(C)C(=O)c2cc(NC(=O)C3CC3)ccc2OC[C@H](C)N(Cc2cccc(F)c2)C[C@H]1C,99*,0,2,u,38,-2,0
